Experimental data as given in ChEMBL document CHEMBL5647697, “Akt inhibition synergizes with polycomb repressive complex 2 inhibition in the treatment of multiple myeloma” (2019).
Active and inactive are the calls of the source. The calls are words filed in the database; no cut-off is given here.

How the values were obtained:
MM1.S [1] = test: Synergistic activity against human MM.1S cells assessed as combination index […] in presence of 1.25 uM UNC1999 […] at 0.25 uM incubated for 48 hrs by MTT assay; format: functional
Procedure, shortened: (§1)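 Cells were exposed to the EZH2/EZH1 inhibitor (UNC1999 or GSK126) for 72 h in total, with the Akt inhibitor added for the last 48 h. Viability was read by MTS assay relative to untreated control cells, in triplicate. The combination index for each dose pair came from isobologram analysis.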

MM1.S [2] = test: Upregulation of CDKN1B mRNA expression in human MM1.S cells at 1 micromol/L after 24 hrs by qRT-PCR analysis; format: functional, cell-based; conditions: dose 1.0 µmol/L
NCI-H929 [3] = test: Upregulation of EZH1 protein expression in human NCI-H929 cells at 0.03 to 3 micromol/L after 48 hrs by Western blot analysis; format: functional, cell-based; conditions: dose 0.03-3 µmol/L
Procedure, shortened: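 MM.1S and H929 cells were treated with graded TAS-117 for 48 h. EZH1 was detected by immunoblot and quantified relative to the GAPDH loading control.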

MM1.S [4] = test: Synergistic activity against human MM.1S cells assessed as combination index […] compound addition at 0.25 uM incubated for 48 hrs by MTT assay; format: functional; procedure, shortened: as §1
MM1.S [5] = test: Upregulation of H3K27me3 protein expression in human MM1.S cells at 0.3 to 5 micromol/L for 6 to 48 hrs by Western blot analysis; format: functional, cell-based; conditions: dose 0.3-5 µmol/L, time 6-48 hrs
Procedure, shortened: (§2)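 H3K27me3 was detected by immunoblot in MM.1S and H929 cells. Cells were given graded TAS-117 for 48 h, or 5 μmol/L for the indicated times. Signal is quantified relative to the H3 loading control.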

NCI-H929 [6] = test: Synergistic activity against human NCI-H929 cells assessed as combination index preincubated in presence of 2.5 uM GSK126 […] at 0.125 uM incubated for 48 hrs by […]; format: functional; procedure, shortened: as §1
NCI-H929 [7] = test: Upregulation of FOXO3 […] expression in human NCI-H929 cells assessed as enhanced nuclear accumulation at 1 micromol/L after 24 hrs by immunofluorescence staining; format: functional, cell-based; conditions: dose 1.0 µmol/L
OPM-2 [8] = test: Synergistic activity against human OPM-2 cells assessed as combination index preincubated in presence of 5 uM GSK126 for 72 hrs followed by compound addition at 2.5 uM incubated for 48 hrs by MTT assay; format: functional
NCI-H929 [9] = test: Downregulation of E2F1 mRNA expression in human NCI-H929 cells incubated at 0.3 to 3 micromol/L for 24 hrs by qRT-PCR analysis; format: functional, cell-based; conditions: dose 0.3-3 µmol/L
Procedure, shortened: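 MM.1S and H929 cells given TAS-117 at the indicated doses for 24 h. mRNA measured by RT-qPCR, fold change after normalization to GAPDH; SD of triplicates; significance versus untreated control.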

OPM-2 [10] = test: Synergistic activity against human OPM-2 cells assessed as combination index preincubated in presence of 2.5 uM UNC1999 for 72 hrs followed by compound addition at 1.25 uM incubated for 48 hrs by MTT assay; format: functional
NCI-H929 [11] = test: Synergistic activity against human NCI-H929 cells assessed as combination index […] at 0.25 uM incubated for 48 hrs by […]; format: functional; procedure, shortened: as §1
OPM-2/BTZ [12] = test: Downregulation of cyclin D1 protein expression in human OPM-2/BTZ cells incubated at 0.3 to 3 micromol/L for 48 hrs by Western blot analysis; format: functional, cell-based; conditions: dose 0.3-3 µmol/L
NCI-H929 [13] = test: Upregulation of H3K27me3 protein expression in human NCI-H929 cells at 0.3 to 5 micromol/L for 6 to 48 hrs by Western blot analysis; format: functional, cell-based; conditions: dose 0.3-5 µmol/L, time 6-48 hrs; procedure, shortened: as §2
MM1.S [14] = test: Downregulation of phospho-Rb protein expression in human MM1.S cells incubated at 0.3 to 3 micromol/L for 48 hrs by Western blot analysis; format: functional, cell-based; conditions: dose 0.3-3 µmol/L
Procedure, shortened: (§3)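 MM.1S and H929 cells given TAS-117 at the indicated doses for 48 h. Protein levels assessed by immunoblot.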

OPM-2 [15] = test: Synergistic activity against human OPM-2 cells assessed as combination index preincubated in presence of 1.25 uM UNC1999 for 72 hrs followed by compound addition at 2.5 uM incubated for 48 hrs by MTT assay; format: functional
MM1.S [16] = test: Synergistic activity against human MM.1S cells assessed as combination index […] at 0.25 uM incubated for 48 hrs by […]; format: functional; procedure, shortened: as §1
MM1.S [17] = test: Downregulation of cyclin D1 protein expression in human MM1.S cells incubated at 0.3 to 3 micromol/L for 48 hrs by Western blot analysis; format: functional, cell-based; conditions: dose 0.3-3 µmol/L; procedure, shortened: as §3
MM1.S [18] = test: Upregulation of BIM mRNA expression in human MM1.S cells at 1 micromol/L after 24 hrs by qRT-PCR analysis; format: functional, cell-based; conditions: dose 1.0 µmol/L
OPM-2/BTZ [19] = test: Downregulation of E2F1 mRNA expression in human OPM-2/BTZ cells incubated at 0.3 to 3 micromol/L for 48 hrs by qRT-PCR analysis; format: functional, cell-based; conditions: dose 0.3-3 µmol/L
MM1.S [20] = test: Downregulation of EZH2 mRNA expression in human MM1.S cells in presence of 5 micromol/L UNC1999 for 72 hrs followed by compound addition at 2 micromol/L incubated for 24 hrs by qRT-PCR analysis; conditions: dose 2.0 µmol/L
MM1.S [21] = test: Downregulation of H3K27me3 levels in human MM1.S cells […] at 0.3 micromol/L after 48 hrs by Western blot analysis relative to control; format: functional, cell-based; conditions: dose 0.3 µmol/L
Procedure, shortened: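 MM.1S cells transduced with lentiviral shRNA against EZH1 or luciferase, then treated with TAS-117 at the indicated doses for 48 h. H3K27me3 immunoblot with H3 as loading control.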

OPM-2 [22] = test: Synergistic activity against human OPM-2 cells assessed as combination index preincubated in presence of 2.5 uM GSK126 for 72 hrs followed by compound addition at 1.25 uM incubated for 48 hrs by MTT assay; format: functional
[23] = biological target: Serine/threonine-protein kinase AKT (Homo sapiens) (UniProt P31751+Q9Y243+P31749); test: Inhibition of Akt phosphorylation in human MM1.S cells at 0.3 to 5 micromol/L for 6 to 48 hrs by Western blot analysis; format: cell-based; conditions: dose 0.3-5 µmol/L, time 6-48 hrs
Serine/threonine-protein kinase AKT (Homo sapiens), sequence (P31749 whole entry, looked up): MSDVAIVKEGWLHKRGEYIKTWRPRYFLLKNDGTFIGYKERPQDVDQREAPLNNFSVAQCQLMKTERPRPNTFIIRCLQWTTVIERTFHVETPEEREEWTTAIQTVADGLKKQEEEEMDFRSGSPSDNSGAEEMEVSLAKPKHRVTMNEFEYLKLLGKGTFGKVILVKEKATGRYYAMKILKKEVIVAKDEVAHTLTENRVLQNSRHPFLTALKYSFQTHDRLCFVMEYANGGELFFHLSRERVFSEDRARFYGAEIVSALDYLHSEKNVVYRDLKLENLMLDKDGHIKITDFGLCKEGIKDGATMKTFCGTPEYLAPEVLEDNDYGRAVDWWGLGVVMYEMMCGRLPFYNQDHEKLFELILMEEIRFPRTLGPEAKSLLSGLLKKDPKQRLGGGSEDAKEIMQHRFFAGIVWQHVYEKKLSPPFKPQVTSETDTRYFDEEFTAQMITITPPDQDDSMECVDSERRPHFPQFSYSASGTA
Serine/threonine-protein kinase AKT (Homo sapiens), sequence (P31751 whole entry, looked up): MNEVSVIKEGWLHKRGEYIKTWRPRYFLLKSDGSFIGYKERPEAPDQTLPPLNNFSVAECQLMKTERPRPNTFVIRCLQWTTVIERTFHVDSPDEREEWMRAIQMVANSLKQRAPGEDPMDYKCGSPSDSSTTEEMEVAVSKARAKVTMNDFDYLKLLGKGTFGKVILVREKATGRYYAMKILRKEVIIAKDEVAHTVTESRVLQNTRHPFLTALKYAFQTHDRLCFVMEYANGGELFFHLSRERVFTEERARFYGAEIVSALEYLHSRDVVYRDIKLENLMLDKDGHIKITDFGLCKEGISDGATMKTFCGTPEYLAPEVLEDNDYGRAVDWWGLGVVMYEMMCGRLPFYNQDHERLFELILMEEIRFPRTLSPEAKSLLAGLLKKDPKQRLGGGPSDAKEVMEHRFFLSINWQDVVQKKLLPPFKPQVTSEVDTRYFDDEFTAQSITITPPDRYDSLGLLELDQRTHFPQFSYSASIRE
Serine/threonine-protein kinase AKT (Homo sapiens), sequence (Q9Y243 whole entry, looked up): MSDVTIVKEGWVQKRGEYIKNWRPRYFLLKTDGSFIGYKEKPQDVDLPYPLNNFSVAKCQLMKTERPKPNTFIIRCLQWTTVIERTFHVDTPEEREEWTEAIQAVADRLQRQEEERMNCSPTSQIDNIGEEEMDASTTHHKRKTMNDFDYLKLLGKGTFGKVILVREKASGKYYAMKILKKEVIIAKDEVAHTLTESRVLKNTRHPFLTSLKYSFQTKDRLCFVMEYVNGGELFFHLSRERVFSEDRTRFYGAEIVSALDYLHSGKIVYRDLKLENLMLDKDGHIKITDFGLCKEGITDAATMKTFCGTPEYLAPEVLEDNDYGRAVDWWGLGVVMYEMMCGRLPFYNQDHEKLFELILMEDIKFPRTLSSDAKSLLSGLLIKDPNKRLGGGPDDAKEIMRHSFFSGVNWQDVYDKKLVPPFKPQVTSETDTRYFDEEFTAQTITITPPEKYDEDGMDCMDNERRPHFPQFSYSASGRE
Procedure, shortened: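 MM.1S and H929 cells were treated with graded doses for 48 h, or with 5 μmol/L for the stated times. Lysates were immunoblotted, with GAPDH, total Akt and H3 as loading controls.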

OPM-2 [24] = test: Synergistic activity against human OPM-2 cells assessed as combination index preincubated in presence of 1.25 uM GSK126 for 72 hrs followed by compound addition at 2.5 uM incubated for 48 hrs by MTT assay; format: functional
NCI-H929 [25] = test: Induction of apoptosis in human NCI-H929 cells assessed as late apoptotic cells at 2 micromol/L incubated for 12 hrs by annexin V/PI staining based flow cytometry (reference value: […]%); format: functional; conditions: dose 2 µmol/L
MM1.S [26] = test: Cytotoxicity against human MM1.S cells assessed as reduction in cell viability at 0.3125 to 10 micromol/L after 48 hrs by MTS assay; format: functional, cell-based; conditions: dose 0.3125-10 µmol/L
Procedure, shortened: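 Seven myeloma lines (MM.1S, H929, OPM2/BTZ among them) exposed to TAS-117 at increasing concentrations up to 10 μmol/L for 48 h. Viability read by MTS against an untreated control; mean ± SD of triplicates.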

MM1.S [27] = test: Downregulation of E2F1 protein expression in human MM1.S cells incubated at 0.3 to 3 micromol/L for 48 hrs by Western blot analysis; format: functional, cell-based; conditions: dose 0.3-3 µmol/L; procedure, shortened: as §3

C[C@]1(O)C[C@@](N)(c2ccc(-c3nc4n(c3-c3ccccc3)COc3ccncc3-4)cc2)C1 [PIFUSERTIB] was tested, and the CI (MM1.S [1]) was 0.251, the Activity (MM1.S [2]) was “Active” and the Activity (NCI-H929 [3]) was “Active”. The CI (MM1.S [4]) was 0.584, the Activity (MM1.S [5]) was “Active” and the CI (NCI-H929 [6]) was 4.094. For the same compound, the Activity (NCI-H929 [7]) was “Active”, the CI (OPM-2 [8]) was 2.74 and the Activity (NCI-H929 [9]) was “Active”. For the same compound, the CI (OPM-2 [10]) was 2.53, the CI (NCI-H929 [11]) was 0.778 and the Activity (OPM-2/BTZ [12]) was “Active”. The Activity (NCI-H929 [13]) was “Active”, the Activity (MM1.S [14]) was “Active” and the CI (OPM-2 [15]) was 1.51. For the same compound, the CI (MM1.S [16]) was 0.826, the Activity (MM1.S [17]) was “Active” and the Activity (MM1.S [18]) was “Active”. The Activity (OPM-2/BTZ [19]) was “Active”, the Activity (MM1.S [20]) was “Active” and the Activity (MM1.S [21]) was “Active”. For the same compound, the CI (OPM-2 [22]) was 1.462, the inhibition [23] was “Active” and the CI (OPM-2 [24]) was 2.465. The Activity (NCI-H929 [25]) was 3.42%, the Activity (MM1.S [26]) was “Active” and the Activity (MM1.S [27]) was “Active”.
